From ChEMBL document CHEMBL4425094, “Novel Benzo[a]quinolizidine Analogs Induce Cancer Cell Death through Paraptosis and Apoptosis” (J Med Chem, 2016) come the findings set out here.

Active and inactive are the calls of the source. The rule behind the calls is not given here.

For test [1], the system named is PC-3. Kind of test: Cytotoxicity against human PC3 cells assessed as cell growth inhibition after 24 hrs by MTT assay. The format is functional, cell-based. The conditions noted are these: PC-3, 24 h. An outline of the steps:
(§1)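 Cells seeded 24 h in RPMI 1640 + 10% FBS. RWPE-1 was kept in K-SFM with bovine pituitary extract and EGF. Cells then exposed to compounds for 24 h at 37 °C, 5% CO2, with DMSO vehicle and docetaxel as positive control. MTT added for 4 h, absorbance read at 570 nm. Triplicate runs, IC50 reported as mean of three experiments.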

For a further test, the system named is MCF7. Kind of test: Cytotoxicity against human MCF7 cells assessed as cell growth inhibition after 24 hrs by MTT assay. The conditions noted are these: MCF7, 24 h. The format is functional, cell-based. The method, boiled down:
as §1

Another test deals with HeLa. Put plainly: Cytotoxicity against human HeLa cells assessed as cell growth inhibition after 24 hrs by MTT assay. The format is functional, cell-based. The method, boiled down: as §1
The next test concerns K562. Kind of test: Cytotoxicity against human K562 cells assessed as cell growth inhibition after 24 hrs by MTT assay. The format is functional, cell-based. The following applies: K562, 24 h. An outline of the steps:
as §1

The test system of the next test is RWPE-1. Kind of test: Cytotoxicity against human RWPE1 cells assessed as cell growth inhibition after 24 hrs by MTT assay. The test is classed as cell-based. The following applies: RWPE-1, 24 h. An outline of the steps:
as §1

For a further test, the system named is DU-145. Kind of test: Cytotoxicity against human DU145 cells assessed as cell growth inhibition after 24 hrs by MTT assay. The test is classed as functional, cell-based. The conditions noted are these: DU-145, 24 h. An outline of the steps: as §1
The subject of another test is MDA-MB-231. Put plainly: Cytotoxicity against human MDA-MB-231 cells assessed as cell growth inhibition after 24 hrs by MTT assay. The test is classed as functional, cell-based. The conditions noted are these: MDA-MB-231, 24 h. An outline of the steps: as §1
The subject of test [2] is PC-3. Put plainly: Induction of morphological changes in human PC3 cells assessed as formation of massive cytoplasmic vacuoles at 1 uM after 12 hrs by confocal microscopic analysis. The format is functional, cell-based.

In the case of `C[C@@H]1C[C@H](O)C[C@H]2c3cc(OCc4cc(C(F)(F)F)cc(C(F)(F)F)c4)c(OCc4cc(C(F)(F)F)cc(C(F)(F)F)c4)cc3CCN12`, the IC50 amounted to 680 nM in the test on PC-3 [1]; 1870 nM in the test with MCF7; 2840 nM in the test with HeLa; 1150 nM in the test on K562; 2320 nM in the test on RWPE-1; 1870 nM with DU-145. In addition, the concentration for half-maximal inhibition (IC50) in the test with MDA-MB-231 was determined as 560 nM. Moreover, in the test on PC-3 [2], the outcome was Active.
In the case of `Cc1cc(C)cc(COc2cc3c(cc2OCc2cc(C)cc(C)c2)[C@@H]2C[C@](C)(O)C[C@@H](C)N2CC3)c1`, the half-inhibitory concentration (IC50) in the test on PC-3 [1] worked out at 890 nM; in the test with MCF7, 500 nM; in the test with HeLa, 1250 nM; in the test on K562 it was 1460 nM; in the test on RWPE-1 it was 4770 nM; with DU-145 it was 1950 nM. Further, the half-inhibitory concentration (IC50) in the test with MDA-MB-231 turned out to be 2350 nM. Moreover, in the test with PC-3 [2], the outcome was Active.
For the molecule `C[C@@H]1C[C@@](C)(O)C[C@H]2c3cc(OCc4cccc(F)c4)c(OCc4cccc(F)c4)cc3CCN12`, the IC50 in the test on PC-3 [1] worked out at 410 nM; in the test with MCF7, 470 nM; with HeLa, 960 nM; in the test with K562 it was 1010 nM; with RWPE-1 it was 1860 nM; with DU-145 it was 2140 nM. Also, the concentration for half-maximal inhibition (IC50) in the test with MDA-MB-231 was determined as 590 nM. For the same molecule, the result with PC-3 [2] was Active.
As for `COc1ccc([C@@H]2C[C@@H](O)C[C@H]3c4cc(OCc5cc(C)cc(C)c5)c(OCc5cc(C)cc(C)c5)cc4CCN23)cc1OC`, the 50% inhibitory concentration (IC50) in the test on PC-3 [1] is 1150 nM; with MCF7, 1320 nM; in the test on HeLa, 3050 nM; in the test with K562, 3950 nM; with RWPE-1, 3040 nM; in the test with DU-145, 4530 nM. Further, the half-inhibitory concentration (IC50) in the test on MDA-MB-231 was determined as 970 nM. In addition, the result in the test on PC-3 [2] was Active.
For the molecule `Cc1cc(C)cc(COc2cc3c(cc2OCc2cc(C)cc(C)c2)[C@@H]2C[C@@H](O)C[C@@H](C)N2CC3)c1` (racemic), the half-maximal inhibitory concentration (IC50) with PC-3 [1] turned out to be 720 nM; with MCF7 it was 650 nM; in the test on HeLa it was 3240 nM; in the test on K562 it was 2350 nM; in the test on RWPE-1, 1350 nM; with DU-145, 1510 nM. For the same molecule, in the test with MDA-MB-231, the IC50 came out at 1330 nM. Further, the outcome in the test with PC-3 [2] was Active.
On to `C[C@@H]1C[C@@H](O)C[C@H]2c3cc(OCc4cccc(F)c4)c(OCc4cccc(F)c4)cc3CCN12`, for which the IC50 in the test on PC-3 [1] amounted to 820 nM; with MCF7 it was 490 nM; with HeLa, 1730 nM; with K562, 1420 nM; in the test on RWPE-1, 1490 nM; in the test on DU-145, 3850 nM. Besides, the IC50 with MDA-MB-231 is 580 nM. Moreover, in the test with PC-3 [2], the outcome was Active.
In the case of `C[C@@H]1C[C@@H](O)C[C@H]2c3cc(OCc4ccc(Br)cc4)c(OCc4ccc(Br)cc4)cc3CCN12`, the concentration for half-maximal inhibition (IC50) in the test with PC-3 [1] stood at 1240 nM; with MCF7, 1290 nM; with HeLa, 1160 nM; in the test on K562, 1220 nM; in the test with DU-145, 2580 nM; with MDA-MB-231, 880 nM. Also, the outcome with PC-3 [2] was Active.
For the molecule `C[C@@H]1C[C@@](C)(O)C[C@H]2c3cc(OCc4cc(C(F)(F)F)cc(C(F)(F)F)c4)c(OCc4cc(C(F)(F)F)cc(C(F)(F)F)c4)cc3CCN12`, the concentration for half-maximal inhibition (IC50) in the test on PC-3 [1] is 610 nM; with MCF7 it was 810 nM; in the test with HeLa, 1210 nM; in the test on K562, 1840 nM; in the test on RWPE-1, 2570 nM; in the test with DU-145, 2240 nM. In the test on MDA-MB-231, the concentration for half-maximal inhibition (IC50) amounted to 530 nM. In addition, in the test on PC-3 [2], the outcome was Active.
As for `C[C@@H]1CC(=O)C[C@H]2c3cc(OCc4ccc(Br)cc4)c(OCc4ccc(Br)cc4)cc3CCN12` (relative stereo), the IC50 with PC-3 [1], in the test with MCF7, in the test with HeLa, in the test on K562, in the test on RWPE-1 and in the test on DU-145 was > 20000 nM in each case. Moreover, the half-inhibitory concentration (IC50) in the test on MDA-MB-231 was > 20000 nM.
As to `COc1ccc([C@@H]2C[C@@H](O)C[C@H]3c4cc(OCc5ccccc5)c(OCc5ccccc5)cc4CCN23)cc1`, the IC50 in the test on PC-3 [1], in the test on MCF7, in the test on HeLa, with K562, in the test on RWPE-1 and in the test with DU-145 was > 20000 nM each time. Further, in the test on MDA-MB-231, the IC50 is > 20000 nM.
`CCCCCC[C@@H]1C[C@H](O)C[C@H]2c3cc(OCc4ccccc4)c(OCc4ccccc4)cc3CCN12`: the IC50 in the test on PC-3 [1], in the test with MCF7, in the test on HeLa, in the test on K562, in the test with RWPE-1 and with DU-145 was > 20000 nM throughout. Besides, in the test with MDA-MB-231, the IC50 was > 20000 nM.
Take `CCC[C@@H]1CC(=O)C/C=C(/CC)[C@H]2c3cc(OCc4ccccc4)c(OCc4ccccc4)cc3CCN12` (relative stereo): the IC50 in the test with PC-3 [1], with MCF7, with HeLa, with K562, in the test with RWPE-1 and with DU-145 was > 20000 nM each time. In addition, the 50% inhibitory concentration (IC50) in the test on MDA-MB-231 is > 20000 nM.
Consider `C[C@@H]1C[C@@H](O)C[C@H]2c3cc4c(cc3CCN12)OCO4`, for which the IC50 with PC-3 [1], in the test with MCF7, in the test on HeLa, with K562, in the test with RWPE-1 and with DU-145 was > 20000 nM throughout. Moreover, the half-maximal inhibitory concentration (IC50) in the test with MDA-MB-231 is > 20000 nM.
In the case of `O=C1C=CN2CCc3cc(OCc4ccccc4)c(OCc4ccccc4)cc3C2C1` (centres undefined), the IC50 in the test on PC-3 [1], in the test with MCF7, in the test on HeLa, in the test on K562, with RWPE-1 and in the test with DU-145 was > 20000 nM each time. For the same molecule, in the test with MDA-MB-231, the half-maximal inhibitory concentration (IC50) was > 20000 nM.
As for `C[C@@H]1C[C@@H](O)C[C@H]2c3cc(OCc4ccc(C(C)(C)C)cc4)c(OCc4ccc(C(C)(C)C)cc4)cc3CCN12`, the IC50 in the test with PC-3 [1] was 3790 nM; in the test with MCF7, 860 nM; in the test on HeLa it was 2060 nM; in the test with K562, 2040 nM; with RWPE-1 it was 1910 nM; with DU-145, 2220 nM. Further, the half-maximal inhibitory concentration (IC50) in the test with MDA-MB-231 came to 3250 nM.
As to `C[C@@H]1C[C@H](O)C[C@H]2c3cc4c(cc3CCN12)OCO4`, the IC50 in the test with PC-3 [1], in the test with MCF7, in the test with HeLa, with K562, with RWPE-1 and in the test with DU-145 was > 20000 nM each time. Moreover, the 50% inhibitory concentration (IC50) in the test with MDA-MB-231 was > 20000 nM.
Regarding `O[C@@H]1C[C@@H](c2ccccc2)N2CCc3cc(OCc4ccccc4)ccc3[C@@H]2C1`, the half-maximal inhibitory concentration (IC50) in the test with PC-3 [1], in the test on MCF7, with HeLa, in the test on K562, with RWPE-1 and in the test with DU-145 was > 20000 nM throughout. Further, in the test on MDA-MB-231, the IC50 was > 20000 nM.
Take `C[C@@H]1C[C@@H](O)C[C@H]2c3cc(OCc4cc(C(F)(F)F)cc(C(F)(F)F)c4)c(OCc4cc(C(F)(F)F)cc(C(F)(F)F)c4)cc3CCN12`: the IC50 with PC-3 [1] was found to be 450 nM; in the test on MCF7, 520 nM; in the test on HeLa, 2010 nM; with K562, 1350 nM; with RWPE-1, 1150 nM; with DU-145, 1740 nM. In addition, the concentration for half-maximal inhibition (IC50) in the test on MDA-MB-231 is 510 nM. Further, in the test on PC-3 [2], the result was Active.
Turning to `C[C@@H]1CC(=O)C[C@H]2c3cc(OCc4cccc(F)c4)c(OCc4cccc(F)c4)cc3CCN12`, the 50% inhibitory concentration (IC50) with PC-3 [1], with MCF7, in the test with HeLa, with K562, in the test with RWPE-1 and in the test with DU-145 was > 20000 nM throughout. For the same molecule, the half-inhibitory concentration (IC50) with MDA-MB-231 is 1300 nM.
As to `O=[N+]([O-])c1ccc([C@@H]2C[C@H](O)C[C@H]3c4cc(OCc5ccccc5)c(OCc5ccccc5)cc4CCN23)cc1`, the IC50 in the test with PC-3 [1], with MCF7, in the test with HeLa, in the test on K562, in the test on RWPE-1 and in the test on DU-145 was > 20000 nM throughout. Moreover, the half-inhibitory concentration (IC50) with MDA-MB-231 was > 20000 nM.
In the case of `CCCCCCCCCCCCCCCCOc1cc2c(cc1OCCCCCCCCCCCCCCCC)[C@@H]1C[C@H](O)C[C@@H](C)N1CC2`, the 50% inhibitory concentration (IC50) in the test on PC-3 [1], in the test with MCF7, with HeLa, in the test on K562, in the test on RWPE-1 and with DU-145 was > 20000 nM each time. Besides, in the test on MDA-MB-231, the IC50 is > 20000 nM.
Turning to `O[C@H]1C[C@@H](c2ccccc2)N2CCc3cc(OCc4ccccc4)c(OCc4ccccc4)cc3[C@@H]2C1`, the IC50 in the test with PC-3 [1], in the test with MCF7, with HeLa, with K562, in the test on RWPE-1 and in the test on DU-145 was > 20000 nM in each case. Further, the IC50 with MDA-MB-231 was > 20000 nM.
Regarding `O=C1C[C@@H](c2ccccc2)N2CCc3cc(OCc4ccccc4)c(OCc4ccccc4)cc3[C@@H]2C1` (relative stereo), the concentration for half-maximal inhibition (IC50) with PC-3 [1], in the test on MCF7, with HeLa, in the test with K562, with RWPE-1 and with DU-145 was > 20000 nM each time. In addition, in the test with MDA-MB-231, the 50% inhibitory concentration (IC50) is > 20000 nM.
